Assay results from ChEMBL document CHEMBL4342424, “A synthetic 2,3-diarylindole induces microtubule destabilization and G2/M cell cycle arrest in lung cancer cells” (Bioorg Med Chem Lett, 2020).
Values belong to the compound of their own block, whether it stands above or below them. Active and inactive are the calls of the source. No cut-off for these calls is given here.

Tests used:
[1] = tested on: A549; assay: Antiproliferative activity against human A549 cells assessed as reduction in cell viability after 72 hrs by MTT assay; assay type: functional, cell-based; conditions: A549, 72 h
[2] = tested on: A549; assay: Cytotoxicity against human A549 cells assessed as change in cell morphology incubated for 48 hrs; assay type: functional, cell-based
[3] = target: T1, Tubulin (Sus scrofa) (UniProt P02554+P02550); assay: Induction of porcine brain tubulin polymerization at 10 uM
[4] = tested on: A549; assay: Induction of cell cycle arrest in human A549 cells assessed as accumulation at G2/M phase at 2.5 uM incubated for 24 hrs by Muse cell analyzer based flow cytometry (reference value: 22.3 to 24%); assay type: functional
[5] = tested on: A549; assay: Induction of cell cycle arrest in human A549 cells assessed as accumulation at S phase at 5 uM incubated for 24 hrs by Muse cell analyzer based flow cytometry (reference value: 8%); assay type: functional
[6] = tested on: A549; assay: Induction of cell cycle arrest in human A549 cells assessed as accumulation at G0/G1 phase at 2.5 uM incubated for 24 hrs by Muse cell analyzer based flow cytometry (reference value: 63.9%); assay type: functional
[7] = target: T1, Tubulin (Sus scrofa); assay: Inhibition of porcine brain tubulin polymerization at 10 uM
[8] = tested on: A549; assay: Induction of cell cycle arrest in human A549 cells assessed as accumulation at G2/M phase at 5 uM incubated for 24 hrs by Muse cell analyzer based flow cytometry (reference value: 22.3 to 24%); assay type: functional
[9] = tested on: A549; assay: Induction of cell cycle arrest in human A549 cells assessed as accumulation at S phase at 2.5 uM incubated for 24 hrs by Muse cell analyzer based flow cytometry (reference value: 8%); assay type: functional
[10] = tested on: A549; assay: Induction of cell cycle arrest in human A549 cells assessed as increase in accumulation at G2/M phase incubated for 24 hrs by Muse cell analyzer based flow cytometry; assay type: functional
[11] = tested on: A549; assay: Induction of cell cycle arrest in human A549 cells assessed as accumulation at G0/G1 phase at 5 uM incubated for 24 hrs by Muse cell analyzer based flow cytometry (reference value: 63.9%); assay type: functional
[12] = Drug uptake in cytoplasm of human A549 cells at 250 uM incubated for 3 hrs by Hoechst 33342 staining based confocal laser microscopic method; assay type: ADME, subcellular; conditions: a549, 3 h
Summary of the method: (§1)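 Live A549 cells were incubated for 3 h with the FITC-linked conjugate at 250 μM, then stained with Hoechst 33342 nuclear dye at 0.1 for 5 min. Live-cell confocal laser microscopy located the green signal in the cytoplasm or nucleus.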

[13] = Drug uptake in nucleus of human A549 cells at 250 uM incubated for 3 hrs by Hoechst 33342 staining based confocal laser microscopic method; assay type: ADME, subcellular; conditions: a549, 3 h; summary of the method: as §1
[14] = tested on: A549; assay: Induction of cell cycle arrest in human A549 cells assessed as accumulation at G2/M phase at 200 uM incubated for 24 hrs by Muse cell analyzer based flow cytometry (reference value: 16.2%); assay type: functional

T1 sequence (P02550 whole entry, looked up): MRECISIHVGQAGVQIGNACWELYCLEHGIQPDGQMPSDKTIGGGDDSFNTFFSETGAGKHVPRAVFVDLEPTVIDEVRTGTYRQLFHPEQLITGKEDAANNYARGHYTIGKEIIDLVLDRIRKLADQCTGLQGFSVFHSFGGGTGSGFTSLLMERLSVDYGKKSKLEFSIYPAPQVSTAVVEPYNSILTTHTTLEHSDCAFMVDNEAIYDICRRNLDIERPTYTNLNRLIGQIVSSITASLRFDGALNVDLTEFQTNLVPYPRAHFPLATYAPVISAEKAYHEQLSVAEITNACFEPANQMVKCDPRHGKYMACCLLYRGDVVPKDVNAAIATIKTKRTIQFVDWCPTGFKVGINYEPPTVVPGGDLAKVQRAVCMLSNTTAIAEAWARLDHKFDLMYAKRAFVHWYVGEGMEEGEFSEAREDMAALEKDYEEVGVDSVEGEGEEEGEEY
T1 sequence (P02554 whole entry, looked up): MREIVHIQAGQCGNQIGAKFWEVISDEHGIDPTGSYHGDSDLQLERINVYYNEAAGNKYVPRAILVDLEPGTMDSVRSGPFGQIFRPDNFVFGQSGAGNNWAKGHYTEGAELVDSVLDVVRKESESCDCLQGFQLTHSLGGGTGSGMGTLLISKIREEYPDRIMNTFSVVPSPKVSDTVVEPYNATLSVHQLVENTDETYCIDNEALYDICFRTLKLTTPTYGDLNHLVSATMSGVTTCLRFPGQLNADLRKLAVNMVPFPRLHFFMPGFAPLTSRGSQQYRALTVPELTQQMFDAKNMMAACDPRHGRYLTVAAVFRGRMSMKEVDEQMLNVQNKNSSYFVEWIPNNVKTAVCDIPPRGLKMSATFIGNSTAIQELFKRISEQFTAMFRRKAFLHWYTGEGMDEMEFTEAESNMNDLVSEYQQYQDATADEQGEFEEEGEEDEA

Structure (SMILES): CC(=O)O[C@H]1C(=O)[C@@]2(C)[C@H]([C@H](OC(=O)c3ccccc3)[C@]3(O)C[C@H](OC(=O)[C@H](O)[C@@H](NC(=O)c4ccccc4)c4ccccc4)C(C)=C1C3(C)C)[C@]1(OC(C)=O)CO[C@@H]1C[C@@H]2O
Activity [3]: Active

Structure (SMILES): COC(=O)c1ccc(-c2c(-c3ccccc3)c3ccccc3n2CCOCCOCCO)cc1
IC50 [1]: 41.3 µM

Structure (SMILES): COC(=O)c1ccc(-c2c(-c3ccccc3)[nH]c3ccccc23)cc1
Activity [4]: 41.4 - 42.8% | Activity [5]: 7.5% | Activity [6]: 40.9% | inhibition [7]: Active | Activity [8]: 70 - 71% | Activity [9]: 9.5% | Activity [10]: Dose-dependent effect | Activity [11]: 10.2%

Structure (SMILES): O=C(OCCOCCOCCOCCOCCOCCNC(=S)Nc1ccc(-c2c3ccc(=O)cc-3oc3cc(O)ccc23)c(C(=O)O)c1)c1ccc(-c2c(-c3ccccc3)[nH]c3ccccc23)cc1
Drug uptake [12]: Active | Drug uptake [13]: Not Active | IC50 [1]: 238 µM | Activity [14]: 53.3%

More lines, in order of falling IC50 [1], values ahead:

IC50 [1]: 30.8 µM
Structure (SMILES): COC(=O)c1ccc(-c2c(-c3ccccc3)n(CCOCCOCCO)c3ccccc23)cc1

IC50 [1]: 29.5 µM
Structure (SMILES): O=C(OCCOCCOCCO)c1ccc(-c2[nH]c3ccccc3c2-c2ccccc2)cc1

IC50 [1]: 10.2 µM
Structure (SMILES): O=C(OCCOCCOCCO)c1ccc(-c2c(-c3ccccc3)[nH]c3ccccc23)cc1
Activity [2]: Active
